In brackets after ≈: the same amount, converted by molar mass.
Assays:
[1] = Hemolytic activity in human Red blood cells assessed as hemolysis rate incubated for 1 hr by absorbance based spectrophotometric analysis relative to control; type: toxicity, cell-based, Erythrocyte; details: read-out: Activity
Method in brief: (§1)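 Human erythrocyte suspension mixed 1:1 with compound in Hartmann's solution at final 125 μM, final DMSO 1.0% (v/v), 37 °C for 1 h. After centrifugation, released haemoglobin in the supernatant was read at 405 nm. Negative control was hRBCs with 1.0% DMSO; positive control was hRBCs sonicated for 1 min.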

Mycobacterium avium [2] = experiment: Antimycobacterial activity against INH/RIF/rifabutin/OFX/EMB resistant Mycobacterium avium CNCTC 330/88 assessed as bacterial growth inhibition incubated for 21 days by two-fold serial dilution method; type: functional; details: CNCTC 330/88, 504 h, time 21 day
Method in brief: (§2)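 M. avium CNCTC 330/88 (stock suspension dilution 10−5) grown in Šula's semisynthetic liquid medium; two-fold serial dilutions 1000 to 1 μM from DMSO stocks (final DMSO 1.0% v/v); final load 1.5 × 10^5 CFU mL−1; MIC read visually as lowest concentration giving complete growth inhibition after 14 and 21 days.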

Mycobacterium kansasii [3] = experiment: Antimycobacterial activity against INH/RIF/rifabutin/OFX/EMB Mycobacterium kansasii CNCTC 6509/96 clinical isolate assessed as bacterial growth inhibition incubated for 7 days by two-fold serial dilution method; type: functional; details: CNCTC 6509/96, 168 h, time 7 day
Method in brief: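 Šula's liquid semisynthetic medium; M. kansasii clinical isolate 6509/96 used at stock dilution 10−4, final ~1.5 × 10^5 CFU mL−1. Two-fold dilutions ran 1000–1 μM with final DMSO 1.0% (v/v). MIC was read visually as complete growth inhibition after 7, 14 and 21 days.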

Mycobacterium kansasii [4] = experiment: Antimycobacterial activity against multi-drug resistant Mycobacterium kansasii CNCTC 6509/96 clinical isolate assessed as bacterial growth inhibition incubated for 14 days by two-fold serial dilution method; type: functional; details: CNCTC 6509/96, 336 h, time 14 day
Method in brief: (§3)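 M. kansasii clinical isolate 6509/96 (stock dilution 10−4) in Šula's semisynthetic liquid medium; two-fold serial dilutions 1000 to 1 μM, DMSO final 1.0% v/v; final load 1.5 × 10^5 CFU mL−1; MIC read visually as complete growth inhibition at 7, 14 and 21 days.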

Mycobacterium kansasii [5] = experiment: Antimycobacterial activity against multi-drug resistant Mycobacterium kansasii clinical isolate CNCTC 6509/96 assessed as bacterial growth inhibition incubated for 21 days by two-fold serial dilution method; type: functional; details: CNCTC 6509/96, 504 h, time 21 day; method in brief: as §3
[6] = test system: Mycobacterium tuberculosis; experiment: Antimycobacterial activity against multidrug sensitive Mycobacterium tuberculosis H37Rv CNCTC 331/88 assessed as bacterial growth inhibition incubated for 14 days by two-fold serial dilution method; type: functional; details: H37Rv CNCTC 331/88, 336 h, time 14 day
[7] = test system: Mycobacterium tuberculosis; experiment: Antimycobacterial activity against Mycobacterium tuberculosis H37Rv CNCTC 331/88 assessed as bacterial growth inhibition incubated for 21 days by two fold serial dilution method; type: functional; details: H37Rv CNCTC 331/88, 504 h, time 21 day
Mycobacterium avium [8] = experiment: Antimycobacterial activity against INH/RIF/rifabutin/OFX/EMB resistant Mycobacterium avium CNCTC 330/88 assessed as bacterial growth inhibition incubated for 14 days by two-fold serial dilution method; type: functional; details: CNCTC 330/88, 336 h, time 14 day; method in brief: as §2
[9] = test system: Staphylococcus epidermidis; experiment: Antibacterial activity against Staphylococcus epidermidis ATCC 12228 assessed as bacterial growth inhibition incubated for 24 to 48 hrs by broth microdilution method; type: functional; details: time 24-48 hrs
Method in brief: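 Broth microdilution in cation-adjusted Mueller-Hinton broth, adapted from EUCAST. Compounds were tested at 0.98–500 μM with final DMSO ≤1.0% (v/v). Inoculum came from 16–24 h cultures, final ~5 × 10^5 CFU mL−1. Plates were incubated statically, dark and humidified, at 35 ± 2 °C. MIC was read by eye at 24 and 48 h as the lowest concentration with no visible growth.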

[10] = Hemolytic activity in human Red blood cells assessed as effect of lipid bilayer membrane incubated for 1 hr by absorbance based spectrophotometric analysis; type: toxicity, cell-based; details: erythrocyte; method in brief: as §1
Staphylococcus aureus = experiment: Antibacterial activity against methicillin-resistant Staphylococcus aureus ATCC 43300 assessed as bacterial growth inhibition incubated for 24 to 48 hrs by broth microdilution method; type: functional; details: time 24-48 hrs
Method in brief: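 Broth microdilution per EUCAST with slight modification in cation-adjusted Mueller-Hinton broth; compounds from DMSO stocks (final DMSO ≤1.0% v/v), 0.98–500 μM; final inoculum about 5 × 10^5 CFU mL−1 from 16–24 h cultures; static incubation in dark, humidified air at 35 ± 2 °C; MIC read by eye at 24 and 48 h as lowest concentration without visible growth.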

Candida parapsilosis [11] = experiment: Antifungal activity against Candida parapsilosis ATCC 22019 measured after 24 to 48 hrs by microdilution broth method; type: functional; details: Lodderomyces parapsilosis, time 24-48 hrs
Method in brief: (§4)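 Yeast broth microdilution per EUCAST, slightly modified. Medium was RPMI-1640 with 2% glucose, MOPS-buffered to pH 7.0. Compounds were tested at 0.98–500 μM with final DMSO ≤1.0% (v/v). Inoculum came from 18–24 h cultures, final ~1–5 × 10^5 CFU mL−1. Plates were incubated statically, dark and humidified, at 35 ± 2 °C. MIC was read visually at 24 and 48 h (no visible growth).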

Lichtheimia corymbifera = experiment: Antifungal activity against Lichtheimia corymbifera CCM 8077 measured after 24 to 48 hrs by microdilution broth method; type: functional; details: time 24-48 hrs
Method in brief: (§5)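 Filamentous fungi tested by broth microdilution per EUCAST with minor changes. Compounds were tested at 0.98–500 μM with final DMSO ≤1.0% (v/v). Plates were incubated statically, dark and humidified, at 35 ± 2 °C for 24 and 48 h. MIC was the lowest concentration showing no visible growth.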

Candida parapsilosis [12] = experiment: Antifungal activity against Candida parapsilosis CCM 8260 measured after 24 to 48 hrs by microdilution broth method; type: functional; details: Lodderomyces parapsilosis, time 24-48 hrs; method in brief: as §4
Pichia kudriavzevii [13] = experiment: Antifungal activity against Candida krusei CCM 8271 measured after 24 to 48 hrs by microdilution broth method; type: functional; details: time 24-48 hrs; method in brief: as §4
Aspergillus flavus = experiment: Antifungal activity against Aspergillus flavus CCM 8363 measured after 24 to 48 hrs by microdilution broth method; type: functional; details: time 24-48 hrs; method in brief: as §5
Candida tropicalis [14] = experiment: Antifungal activity against Candida tropicalis ATCC 750 measured after 24 to 48 hrs by microdilution broth method; type: functional; details: time 24-48 hrs; method in brief: as §4
Pichia kudriavzevii [15] = experiment: Antifungal activity against Candida krusei ATCC 6258 measured after 24 to 48 hrs by microdilution broth method; type: functional; details: time 24-48 hrs; method in brief: as §4
[16] = test system: Trichophyton interdigitale; experiment: Antifungal activity against Trichophyton interdigitale ATCC 9533 measured after 24 to 48 hrs by microdilution broth method; type: functional; details: time 24-48 hrs
[17] = test system: Trichophyton interdigitale; experiment: Antifungal activity against Trichophyton interdigitale CCM 8377 measured after 24 to 48 hrs by microdilution broth method; type: functional; details: time 24-48 hrs
Candida albicans [18] = experiment: Antifungal activity against Candida albicans ATCC 24443 measured after 24 to 48 hrs by microdilution broth method; type: functional; details: time 24-48 hrs; method in brief: as §4
Aspergillus fumigatus = experiment: Antifungal activity against Aspergillus fumigatus ATCC 204305 measured after 24 to 48 hrs by microdilution broth method; type: functional; details: time 24-48 hrs; method in brief: as §5
Candida tropicalis [19] = experiment: Antifungal activity against Candida tropicalis CCM 8264 measured after 24 to 48 hrs by microdilution broth method; type: functional; details: time 24-48 hrs; method in brief: as §4
Candida albicans [20] = experiment: Antifungal activity against Candida albicans CCM 8320 measured after 24 to 48 hrs by microdilution broth method; type: functional; details: time 24-48 hrs; method in brief: as §4

Row | Compound | hemolysis at 1 h [1] [%] | MIC (Mycobacterium avium [2]) [µM] | MIC (Mycobacterium kansasii [3]) [µM] | MIC (Mycobacterium kansasii [4]) [µM] | MIC (Mycobacterium kansasii [5]) [µM] | MIC [6] [µM] | MIC [7] [µM] | MIC (Mycobacterium avium [8]) [µM] | MIC [9] [µM] | Activity [10] | also measured
1 | C/C(=N\NC(=O)c1ccncc1)C(=O)Nc1ccc(-c2ccccc2)cc1 | 0.01 | > 250 | 8 (≈ 2.87 µg/mL) | 8 (≈ 2.87 µg/mL) | 16 (≈ 5.73 µg/mL) | ≤ 0.25 | ≤ 0.25 | > 250 | – | – | –
2 | C/C(=N\NC(=O)c1ccncc1)C(=O)NNC(N)=S | – | 1000 (≈ 280 µg/mL) | 16 (≈ 4.49 µg/mL) | 32 (≈ 8.97 µg/mL) | 32 (≈ 8.97 µg/mL) | 1 (≈ 0.28 µg/mL) | 2 (≈ 0.561 µg/mL) | 1000 (≈ 280 µg/mL) | 125 (≈ 35 µg/mL) | – | –
3 | C/C(=N\NC(=O)c1ccncc1)C(=O)Nc1ccc(Sc2ccc([N+](=O)[O-])cc2)cc1 | – | 500 (≈ 218 µg/mL) | 1 (≈ 0.435 µg/mL) | 1 (≈ 0.435 µg/mL) | 2 (≈ 0.871 µg/mL) | 0.25 (≈ 0.109 µg/mL) | 0.25 (≈ 0.109 µg/mL) | 500 (≈ 218 µg/mL) | – | Non-toxic | –
4 | C/C(=N\NC(=O)c1ccncc1)C(=O)NNC(=O)c1ccncc1 | – | 500 (≈ 163 µg/mL) | 8 (≈ 2.61 µg/mL) | 16 (≈ 5.22 µg/mL) | 16 (≈ 5.22 µg/mL) | 0.25 (≈ 0.0816 µg/mL) | 0.5 (≈ 0.163 µg/mL) | 500 (≈ 163 µg/mL) | 250 (≈ 81.6 µg/mL) | – | MIC (Staphylococcus aureus): 500 µM (≈ 163 µg/mL)
5 | COC(=O)c1ccc(NC(=O)/C(C)=N/NC(=O)c2ccncc2)cc1O | – | ≥ 1000 | 8 (≈ 2.85 µg/mL) | 16 (≈ 5.7 µg/mL) | 16 (≈ 5.7 µg/mL) | 0.5 (≈ 0.178 µg/mL) | 0.5 (≈ 0.178 µg/mL) | ≥ 1000 | 125 (≈ 44.5 µg/mL) | – | –
6 | NNC(=O)c1ccncc1 [ISONIAZID] | 0.01 | > 250 | 8 (≈ 1.1 µg/mL) | 8 (≈ 1.1 µg/mL) | 16 (≈ 2.19 µg/mL) | 1 (≈ 0.137 µg/mL) | 1 (≈ 0.137 µg/mL) | > 250 | – | – | –
7 | CO[C@H]1/C=C/O[C@@]2(C)Oc3c(C)c(O)c4c(O)c(c(/C=N/N5CCN(C)CC5)c(O)c4c3C2=O)NC(=O)/C(C)=C\C=C\[C@H](C)[C@H](O)[C@@H](C)[C@@H](O)[C@@H](C)[C@H](OC(C)=O)[C@@H]1C [RIFAMPIN] | 0.01 | – | – | – | – | – | – | – | – | – | –
8 | COc1nc2ccc(Br)cc2cc1[C@@H](c1ccccc1)[C@@](O)(CCN(C)C)c1cccc2ccccc12 [BEDAQUILINE] | – | – | – | – | – | – | – | – | – | Toxic | –
9 | C/C(=N\NC(=O)c1ccncc1)C(=O)Nc1ccc(Oc2ccccc2)cc1 | – | 500 (≈ 187 µg/mL) | ≤ 1 | ≤ 1 | 2 (≈ 0.749 µg/mL) | 0.25 (≈ 0.0936 µg/mL) | 0.25 (≈ 0.0936 µg/mL) | 500 (≈ 187 µg/mL) | – | Non-toxic | MIC (Candida parapsilosis [11]): > 500 µM; MIC (Lichtheimia corymbifera): > 500 µM; MIC (Candida parapsilosis [12]): > 500 µM; MIC (Pichia kudriavzevii [13]): > 500 µM; MIC (Aspergillus flavus): > 500 µM; MIC (Candida tropicalis [14]): > 500 µM; MIC (Pichia kudriavzevii [15]): > 500 µM; MIC [16]: > 500 µM; MIC [17]: > 500 µM; MIC (Candida albicans [18]): > 500 µM; MIC (Aspergillus fumigatus): > 500 µM; MIC (Candida tropicalis [19]): > 500 µM; MIC (Candida albicans [20]): > 500 µM

Source: ChEMBL document CHEMBL6177921, “Enhancing the antimycobacterial efficacy of pyridine-4-carbohydrazide: linkage to additional antimicrobial agents via oxocarboxylic acids” (RSC Med Chem, 2025)
